# NadD inh: NadD (S. aureus) enzyme inhibition; purified NadD enzyme, colorimetric absorbance read-out; inhibition, % at 20 µM; 360,000 tested, 0.78% active; in the data active means inhibition above about 26%
# Scp-1 inhibitor: blocks human Scp-1 phosphatase activity; Q9GZU7; Recombinant Scp1, phosphopeptide, malachite green phosphate absorbance; inhibition, % at 20 µM; 340,000 tested, 0.88% active; AID 493091;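 active means inhibition above about 50% at 20 µM, limit read from the data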;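 further: plate controls were DMSO wells with enzyme for no effect and wells lacking enzyme for full effect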
# Target sequence (Q9GZU7 76-261 limits assumed): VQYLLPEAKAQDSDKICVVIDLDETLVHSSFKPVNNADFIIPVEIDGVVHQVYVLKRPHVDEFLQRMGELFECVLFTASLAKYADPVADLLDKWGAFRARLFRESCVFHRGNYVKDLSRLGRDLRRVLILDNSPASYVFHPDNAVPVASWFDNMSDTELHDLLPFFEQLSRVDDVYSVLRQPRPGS
#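 Test system – truncated SCP-1 phosphatase (76-261aa) · Reagent – Phosphorylated 17-residue peptide substrate · Incubation – 45 min room-temperature reaction, 5 min colour, 30 min stabiliser · Detection – colorimetric phosphate reagent with accelerator and stabiliser, absorbance at 630 nm · Measure – % inhibition at 20 µM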
# STEP inh: inhibitors of human striatal-enriched phosphatase STEP. 360,000 tested, 0.25% active. inhibition, % at 20 µM. recombinant STEP, OMFP fluorogenic substrate, fluorescence;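 active means inhibition at 20 µM, scaled per plate between control wells, above about 37%, limit read from the data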;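 further: 0% = DMSO with enzyme and substrate and 100% = substrate only without enzyme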
#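 Assay system: isolated STEP enzyme / Timing: 20 min at room temperature, dark / Doses: 20 µM, 1% DMSO / Technique: fluorescence intensity, excitation 480 nm, emission 540 nm / Reagent: fluorogenic phosphatase substrate OMFP at 25 µM final / Measure: percent inhibition scaled to no-enzyme and uninhibited-enzyme controls, plate-pattern corrected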
# LMPTP block: blocks human LMPTP phosphatase. P24666. recombinant LMPTP-A, OMFP fluorogenic substrate, fluorescence intensity. inhibition, % at 20 µM. 360,000 tested, 0.22% active. AID 651560;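 active means compounds that cut the enzyme signal by at least half of the control window in the single-dose screen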;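 further: plate controls were DMSO wells with enzyme plus substrate for no effect and substrate without enzyme for full effect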
# Target sequence (P24666 whole entry, looked up): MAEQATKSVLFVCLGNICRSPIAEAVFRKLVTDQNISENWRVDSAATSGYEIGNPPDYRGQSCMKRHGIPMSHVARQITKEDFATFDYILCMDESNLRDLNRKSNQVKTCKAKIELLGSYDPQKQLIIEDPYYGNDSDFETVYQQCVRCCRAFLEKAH
#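 test system = LMPTP-A | amount = 0.625 nM LMPTP-A final | reagent = fluorogenic phosphatase substrate OMFP at 400 µM final | incubation = 50 min at room temperature | benchmarks = no-enzyme low control, uninhibited high control | medium = Bis-Tris pH 6.0, DTT, detergent | signal = fluorescence intensity of OMFP turnover product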
# rCAG RNA binder: r(CAG) repeat RNA binding; TO-PRO-1 dye displacement fluorescence; inhibition, % at 3 µM; 370,000 tested, 1.3% active;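 active means inhibition above the plate cutoff, the mean of all test compounds on that plate plus 3 SD, cut at about 35% in these data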;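 further: 0% = DMSO alone and 100% = 100 µM mitoxantrone as full dye displacement; higher means more dye released from RNA so lower well fluorescence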
# Active calls of the source: *; x = no result given. Sampled rows, rich in hits. Any-hit rate of the full collection: about 2.6%.
SMILES,NadD inh,Scp-1 inhibitor,STEP inh,LMPTP block,rCAG RNA binder
CCOC(=O)c1ccc(NC2=CC(=O)C(=O)c3ccccc32)cc1,46.6*,24.9,28.4,10.1,26.9
Nc1nonc1-n1nnc(C(=O)N/N=C/c2cc(Br)ccc2O)c1CNc1ccccc1,52.9*,-2.4,0.9,3.6,34.5
CCCCNS(=O)(=O)c1ccc2nc(SCC(=O)Nc3sccc3C#N)[nH]c2c1,10.1,-5.2,-4.1,3.9,37.6*
CCCCN(C(=O)c1cc(-c2ccco2)nc2ccccc12)c1c(N)n(CCC)c(=O)[nH]c1=O,5.1,61.1*,5.6,8.8,19.0
Nc1cc(C(=O)O)c(N)c2c1C(=O)c1ccccc1C2=O,-1.3,81.7*,7.5,7.5,x
CN1C(=O)[C@@]2(O[C@H]3C=CC=CN3C3=C2C(=O)CCC3)c2cccc(Br)c21,x,x,x,x,9.5
Cc1cc(C(=O)N2CCN(S(=O)(=O)c3ccccc3C#N)CC2)c(C)o1,2.4,-7.7,1.1,-1.4,3.7
CC[n+]1c(C)sc2c(C)cc(C)cc21,2.5,0.0,-4.2,-1.6,-2.7
CCCCS(=O)(=O)N1C2=NC3=C(C(=O)N(CCOC)C3=O)C3N(C)c4ccccc4[C@]23C[C@H]1CO (stereo partly drawn),x,x,x,x,5.4
COC(=O)c1ccc(NC(=S)Nc2ccccc2)cc1,-2.2,-7.2,-2.3,-0.9,-0.1
Cc1cc(C)c2nc(C)cc(N/N=C/c3ccc(O)cc3)c2c1,9.7,-4.5,4.5,69.1*,21.1
FC(F)(F)Oc1ccc(Cn2ccc3ccc(-c4ccc5ccn(Cc6ccccc6)c5c4)cc32)cc1,x,x,x,x,13.0
COc1ccc(-n2c(C)cc(-c3csc(NC(=O)c4ccc(S(=O)(=O)N(C)C)cc4)n3)c2C)cc1,34.4*,-5.1,3.5,1.0,13.9
COC(=O)c1c(C)oc2ccc(N(C(=O)Oc3ccccc3)S(=O)(=O)c3ccc(Cl)c([N+](=O)[O-])c3)cc12,31.2*,10.5,-0.9,0.8,x
COC(=O)[C@H](C(C)C)N(CCCc1cn(Cc2ccccc2)nn1)S(=O)(=O)c1ccccc1Br,x,x,x,x,2.9
C[C@@H]1OCN(C)[C@H]2C[C@H]3c4[nH]c5cccc(-c6ccc7c(c6)OCO7)c5c4CCN3C[C@@H]12,x,x,x,x,8.7
O=C(O)c1ccc2c(c1)C(=O)/C(=C\c1ccco1)C2=O,-1.8,54.2*,9.0,2.8,17.6
C=CCN(CC=C)Cc1c(O)ccc2c1oc(=O)c1ccccc12,9.9,55.7*,1.7,5.0,7.5
COc1cccc(/C=C/C(=O)OCC(=O)NCCNC(=O)COC(=O)/C=C/c2cccc(OC)c2)c1,-8.3,-6.1,1.4,0.9,4.3
Cc1ccccc1NC(=O)CSc1nnc(-c2cc(-c3ccccc3)n[nH]2)n1N,x,x,x,x,4.1
NC(=O)C1(N2CCCCC2)CCN(c2nc(-c3ccccc3)cs2)CC1,-0.6,-4.8,0.7,1.0,-2.3
CCCS(=O)(=O)c1c(S(=O)(=O)CCC)c2c(N)cccn2c1C(=O)c1ccc(OC)cc1,13.5,-1.3,1.1,1.0,19.4
O=C(COC(=O)C1CC(=O)N(Cc2ccco2)C1)c1ccc(OC(=O)c2ccco2)cc1 (stereo not drawn),36.4*,80.5*,9.7,17.5,0.9
Cc1ccccc1N1CCN(C2=NC(=O)/C(=C/c3cn[nH]c3-c3ccccc3)S2)CC1,40.5*,1.7,2.8,2.3,1.1
CC1=NN(c2ccccc2)C(=O)/C1=C\c1ccc(Oc2ccc([N+](=O)[O-])cc2[N+](=O)[O-])cc1,30.2*,-5.0,2.3,3.0,26.0
SMILES,NadD inh,Scp-1 inhibitor,STEP inh,LMPTP block,rCAG RNA binder
COc1ccc(/C=N/NC(=O)c2ccc(C)cc2)cc1CN1CCN(c2ccc(F)cc2)CC1,6.0,-7.7,-0.8,0.3,x
CCC(C)Sc1cccc(-c2nc3ccc(Cl)cn3c2NCc2ccccc2)c1 (stereo not drawn),31.2*,31.3,4.6,12.4,x
COc1ccc([C@@H]2CC=C(C(=O)O)[C@H](c3ccc(F)cc3)N2S(=O)(=O)c2ccc(C)cc2)cc1OC,-2.9,-5.2,-2.8,0.4,26.5
O=S1(=O)c2ccc(N3CCCC3)cc2Oc2ccccc2CN1Cc1cn(Cc2ccc(Cl)cc2)nn1,x,x,x,x,13.3
CCn1c(CSc2nc3ccccc3s2)nnc1SCC(=O)c1ccc(O)c(O)c1,18.4,59.2*,0.9,49.9,27.7
CCC[n+]1c(C)sc2c3c(ccc21)CCCC3,44.5*,98.1*,2.5,4.6,x
Cc1ccc(S(=O)(=O)N(Cc2ccccc2)Cc2ccco2)cc1,-2.4,-9.4,2.6,2.9,3.5

# Source: PubChem BioAssay
